ChEMBL document CHEMBL5104225, “Synthesis and structure-activity relationship studies of N-terminal analogues of the lipopeptide antibiotics brevicidine and laterocidine” (RSC Med Chem, 2022)
Converted amounts (≈) assume the structure as drawn. Bridge positions count the residues as written; N and C are the ends. Square brackets hold non-standard residues; d marks the D form. Peptide text beside a SMILES is read from it. * marks the point of attachment. Decanoyl = CCCCCCCCCC(=O)*; dOrn = NCCC[C@@H](N)C(=O)O; Orn = NCCC[C@H](N)C(=O)O; Butyryl = CCCC(=O)*

Key:
Type in all cases: functional
[1] = tested on: Klebsiella pneumoniae; experiment: Antibacterial activity against Klebsiella pneumoniae ATCC 13883 assessed as inhibition of bacterial growth incubated for 18 hrs by CLSI protocol based method
Summary of the method: (§1)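 Single colonies from blood agar (16 h, 37 °C) grown in TSB at 37 °C, 220 rpm to OD600 ~0.5, then diluted in MHB to 2×10^5 CFU/mL. Mixed with serial MHB dilutions of DMSO stocks in polypropylene plates, sealed, and incubated 18 h at 37 °C, 600 rpm. MIC was taken as the lowest concentration with no visible growth; three technical replicates.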

[2] = tested on: Pseudomonas aeruginosa; experiment: Antibacterial activity against Pseudomonas aeruginosa PAO1 assessed as inhibition of bacterial growth incubated for 18 hrs by CLSI protocol based method; summary of the method: as §1
[3] = tested on: Acinetobacter baumannii; experiment: Antibacterial activity against Acinetobacter baumannii ATCC 17961 assessed as inhibition of bacterial growth incubated for 18 hrs by CLSI protocol based method; summary of the method: as §1
[4] = tested on: Escherichia coli; experiment: Antibacterial activity against Escherichia coli ATCC 25922 assessed as inhibition of bacterial growth incubated for 18 hrs by CLSI protocol based method
Summary of the method: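 Broth microdilution MIC. Strain streaked from glycerol stock on sheep blood agar (16 h, 37 °C); a colony was grown in TSB at 37 °C, 220 rpm, to OD600 about 0.5. Cells were diluted in MHB to 2×10^5 CFU/mL and added 1:1 to serial dilutions in MHB in polypropylene plates.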

[5] = tested on: Staphylococcus aureus; experiment: Antibacterial activity against Staphylococcus aureus USA300 assessed as inhibition of bacterial growth incubated for 18 hrs by CLSI protocol based method; summary of the method: as §1
[6] = tested on: Escherichia coli; experiment: Antibacterial activity against colistin-resistant Escherichia coli ATCC 25922 carrying MCR-1 gene assessed as inhibition of bacterial growth incubated for 18 hrs by CLSI protocol based method
Summary of the method: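 Broth microdilution MIC. MCR-1 strain grown from glycerol stock in TSB with kanamycin (16 h, 37 °C, 220 rpm), diluted 100-fold in the same medium and grown to OD600 about 0.5. Cells were diluted in MHB to 2×10^5 CFU/mL and added 1:1 to serial dilutions in MHB. Incubated 18 h, 37 °C, 600 rpm; visual lowest no-growth concentration; three technical replicates.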

Structure (SMILES)	MIC [1] [µg/mL]	MIC [2] [µg/mL]	MIC [3] [µg/mL]	MIC [4] [µg/mL]	MIC [5] [µg/mL]	MIC [6] [µg/mL]
CC[C@H](C)[C@@H]1NC(=O)[C@@H](NC(=O)[C@H](Cc2c[nH]c3ccccc23)NC(=O)[C@@H](CCCN)NC(=O)CNC(=O)[C@H](CCCN)NC(=O)[C@@H](CCCN)NC(=O)[C@@H](Cc2c[nH]c3ccccc23)NC(=O)[C@@H](Cc2ccc(O)cc2)NC(=O)[C@H](N)CC(N)=O)[C@@H](C)OC(=O)[C@H](CO)NC(=O)CNC1=O	> 32	16 (≈ 11.4 µM)	> 32	> 32	> 32	–
CC[C@H](C)[C@@H]1NC(=O)[C@@H](NC(=O)[C@H](Cc2c[nH]c3ccccc23)NC(=O)[C@@H](CCCN)NC(=O)CNC(=O)[C@H](CCCN)NC(=O)[C@@H](CCCN)NC(=O)[C@@H](Cc2c[nH]c3ccccc23)NC(=O)[C@@H](Cc2ccc(O)cc2)NC(=O)[C@@H](CC(N)=O)NC(C)=O)[C@@H](C)OC(=O)[C@H](CO)NC(=O)CNC1=O (Ac-[dN][dY][dW][dOrn][Orn]G[dOrn]WTIGS; ester 9-C)	> 32	8 (≈ 5.52 µM)	> 32	> 32	> 32	–
CC[C@H](C)[C@@H]1NC(=O)[C@@H](NC(=O)[C@H](Cc2c[nH]c3ccccc23)NC(=O)[C@@H](CCCN)NC(=O)CNC(=O)[C@H](CCCN)NC(=O)[C@@H](CCCN)NC(=O)[C@@H](Cc2c[nH]c3ccccc23)NC(=O)[C@@H](Cc2ccc(O)cc2)NC(=O)[C@@H](CO)NC(C)=O)[C@@H](C)OC(=O)CNC(=O)CNC(=O)[C@H](CC(N)=O)NC1=O (Ac-[dS][dY][dW][dOrn][Orn]G[dOrn]WTINGG; ester 9-C)	> 32	16 (≈ 10.6 µM)	> 32	> 32	> 32	–
CCCC(=O)N[C@H](CC(N)=O)C(=O)N[C@H](Cc1ccc(O)cc1)C(=O)N[C@H](Cc1c[nH]c2ccccc12)C(=O)N[C@H](CCCN)C(=O)N[C@@H](CCCN)C(=O)NCC(=O)N[C@H](CCCN)C(=O)N[C@@H](Cc1c[nH]c2ccccc12)C(=O)N[C@@H]1C(=O)N[C@@H]([C@@H](C)CC)C(=O)NCC(=O)N[C@@H](CO)C(=O)O[C@@H]1C (Butyryl-[dN][dY][dW][dOrn][Orn]G[dOrn]WTIGS; ester 9-C)	8 (≈ 5.41 µM)	16 (≈ 10.8 µM)	32 (≈ 21.7 µM)	32 (≈ 21.7 µM)	> 32	32 (≈ 21.7 µM)
CCCC(=O)N[C@H](CO)C(=O)N[C@H](Cc1ccc(O)cc1)C(=O)N[C@H](Cc1c[nH]c2ccccc12)C(=O)N[C@H](CCCN)C(=O)N[C@@H](CCCN)C(=O)NCC(=O)N[C@H](CCCN)C(=O)N[C@@H](Cc1c[nH]c2ccccc12)C(=O)N[C@@H]1C(=O)N[C@@H]([C@@H](C)CC)C(=O)N[C@@H](CC(N)=O)C(=O)NCC(=O)NCC(=O)O[C@@H]1C (Butyryl-[dS][dY][dW][dOrn][Orn]G[dOrn]WTINGG; ester 9-C)	32 (≈ 20.9 µM)	8 (≈ 5.21 µM)	> 32	16 (≈ 10.4 µM)	> 32	32 (≈ 20.9 µM)
CCCCCCCCCC(=O)N[C@H](CC(N)=O)C(=O)N[C@H](Cc1ccc(O)cc1)C(=O)N[C@H](Cc1c[nH]c2ccccc12)C(=O)N[C@H](CCCN)C(=O)N[C@@H](CCCN)C(=O)NCC(=O)N[C@H](CCCN)C(=O)N[C@@H](Cc1c[nH]c2ccccc12)C(=O)N[C@@H]1C(=O)N[C@@H]([C@@H](C)CC)C(=O)NCC(=O)N[C@@H](CO)C(=O)O[C@@H]1C (Decanoyl-[dN][dY][dW][dOrn][Orn]G[dOrn]WTIGS; ester 9-C)	4 (≈ 2.56 µM)	8 (≈ 5.12 µM)	4 (≈ 2.56 µM)	4 (≈ 2.56 µM)	32 (≈ 20.5 µM)	4 (≈ 2.56 µM)
CCCCCCCCCC(=O)N[C@H](CO)C(=O)N[C@H](Cc1ccc(O)cc1)C(=O)N[C@H](Cc1c[nH]c2ccccc12)C(=O)N[C@H](CCCN)C(=O)N[C@@H](CCCN)C(=O)NCC(=O)N[C@H](CCCN)C(=O)N[C@@H](Cc1c[nH]c2ccccc12)C(=O)N[C@@H]1C(=O)N[C@@H]([C@@H](C)CC)C(=O)N[C@@H](CC(N)=O)C(=O)NCC(=O)NCC(=O)O[C@@H]1C (Decanoyl-[dS][dY][dW][dOrn][Orn]G[dOrn]WTINGG; ester 9-C)	2 (≈ 1.24 µM)	2 (≈ 1.24 µM)	2 (≈ 1.24 µM)	2 (≈ 1.24 µM)	> 32	2 (≈ 1.24 µM)
